From ChEMBL document CHEMBL5252639, “Exploration of cytotoxic potential and tubulin polymerization inhibition activity of cis-stilbene-1,2,3-triazole congeners” (RSC Med Chem, 2023)
pIC50: −log10 of the molar value. Calls of active or inactive are those of the source. The rule behind the calls is not given here.

Assays:
HCT-116 [1] = test: Induction of apoptosis in human HCT-116 cells assessed as late apoptotic cells at 1.62 uM measured after 24 hrs by Annexin V-FITC/propidium iodide staining based flow cytometry (reference value: 0.00%); assay type: functional
HCT-116 [2] = test: Induction of cell cycle arrest in human HCT-116 cells assessed as accumulation of cells at G2/M phase at 1.62 uM measured after 24 hrs by PI staining based flow cytometry analysis relative to control (reference value: 15.61%)
Tubulin (Homo sapiens) [3] = target: T1, Tubulin (Homo sapiens) (UniProt P68371+Q9H4B7+P0DPH7+P68366+Q13509+Q71U36+P04350+Q3ZCM7+P07437+P68363+Q9BQE3+Q6PEY2+Q13885+Q9BVA1+Q9BUF5); test: Inhibition of tubulin polymerization in human HCT-116 cells at 6.50 uM measured after 1 hr relative to control; assay type: cell-based; conditions: dose 6.5 µM
HCT-116 [4] = test: Induction of apoptosis in human HCT-116 cells assessed as viable cells at 3.25 uM measured after 24 hrs by Annexin V-FITC/propidium iodide staining based flow cytometry (reference value: 99.71%); assay type: functional; conditions: read-out: Activity
HCT-116 [5] = test: Induction of apoptosis in human HCT-116 cells assessed as formation of membrane blebs at 1.62 uM measured for 24 hrs by AO/EB staining based microscopic analysis; assay type: functional, cell-based
HCT-116 [6] = test: Induction of apoptosis in human HCT-116 cells assessed as early apoptotic cells at 1.62 uM measured after 24 hrs by Annexin V-FITC/propidium iodide staining based flow cytometry (reference value: 0.28%); assay type: functional
HCT-116 [7] = test: Induction of apoptosis in human HCT-116 cells assessed as early apoptotic cells at 3.25 uM measured after 24 hrs by Annexin V-FITC/propidium iodide staining based flow cytometry (reference value: 0.28%); assay type: functional
HCT-116 [8] = test: Induction of apoptosis in human HCT-116 cells assessed as necrotic cells at 3.25 uM measured after 24 hrs by Annexin V-FITC/propidium iodide staining based flow cytometry (reference value: 0.00%); assay type: functional
HCT-116 [9] = test: Induction of cell cycle arrest in human HCT-116 cells assessed as accumulation of cells at G0/G1 phase at 6.50 uM measured after 48 hrs by PI staining based flow cytometry analysis relative to control (reference value: 70.34%); assay type: functional; conditions: dose 6.5 µM
HCT-116 [10] = test: Induction of apoptosis in human HCT-116 cells assessed as viable cells at 1.62 uM measured after 24 hrs by Annexin V-FITC/propidium iodide staining based flow cytometry (reference value: 99.71%); assay type: functional; conditions: read-out: Activity
HCT-116 [11] = test: Induction of cell cycle arrest in human HCT-116 cells assessed as accumulation of cells at S phase at 6.50 uM measured after 48 hrs by PI staining based flow cytometry analysis relative to control (reference value: 5.55%); assay type: functional; conditions: dose 6.5 µM
Tubulin = test: Inhibition of tubulin polymerization in human HCT-116 cells; assay type: cell-based
HCT-116 [12] = test: Cytotoxicity against human HCT-116 cells assessed as inhibition of cell growth measured for 24 hrs by MTT assay; assay type: functional, cell-based; conditions: HCT-116, 24 h
In short: (§1)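 Cells were kept at 37 °C with 5% CO2 in suitable medium with 10% FBS and 1% antibiotic-antimycotic, and passaged at 80-90% confluency using 0.25% trypsin/1 mM EDTA. They were seeded at 1×10^3–4×10^3 cells/well and attached overnight. Compounds came from 10 mM DMSO stocks diluted in medium and were applied for 24 h. MTT (0.5 mg/mL) was added for 4 h at 37 °C, formazan was dissolved in DMSO, and absorbance was read at 570 nm.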

HCT-116 [13] = test: Induction of apoptosis in human HCT-116 cells assessed as early apoptotic cells at 6.50 uM measured after 24 hrs by Annexin V-FITC/propidium iodide staining based flow cytometry (reference value: 0.28%); assay type: functional; conditions: dose 6.5 µM
HCT-116 [14] = test: Induction of morphological change in human HCT-116 cells assessed as change in cell shape incubated for 24 hrs by phase contrast microscopic analysis; assay type: functional, cell-based; conditions: dose 1.62-6.5 µM
In short: (§2)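 HCT-116 plated at 1 × 10^6 cells/mL in RPMI + 10% FBS and allowed to adhere 24 h at 37 °C, 5% CO2. […] After 24 h, morphology imaged by phase-contrast microscopy at 20X.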

HCT-116 [15] = test: Induction of apoptosis in human HCT-116 cells assessed as cell rounding at 1.62 uM measured for 24 hrs by AO/EB staining based microscopic analysis; assay type: functional
HCT-116 [16] = test: Induction of morphological change in human HCT-116 cells assessed as cell detachment incubated for 24 hrs by phase contrast microscopic analysis; assay type: functional, cell-based; in short: as §2
HCT-116 [17] = test: Induction of apoptosis in human HCT-116 cells assessed as necrotic cells at 1.62 uM measured after 24 hrs by Annexin V-FITC/propidium iodide staining based flow cytometry (reference value: 0.00%); assay type: functional
Tubulin (Homo sapiens) [18] = target: T1, Tubulin (Homo sapiens); test: Inhibition of tubulin polymerization in human HCT-116 cells at 3.25 uM measured after 1 hr relative to control; assay type: cell-based
HCT-116 [19] = test: Induction of cell cycle arrest in human HCT-116 cells assessed as accumulation of cells at G2/M phase at 3.25 uM measured after […] by PI staining based flow cytometry analysis relative to control (reference value: 15.61%); assay type: functional
HCT-116 [20] = test: Induction of apoptosis in human HCT-116 cells assessed as late apoptotic cells at 6.50 uM measured after 24 hrs by Annexin V-FITC/propidium iodide staining based flow cytometry (reference value: 0.00%); assay type: functional; conditions: dose 6.5 µM
HCT-116 [21] = test: Induction of apoptosis in human HCT-116 cells assessed as viable cells at 6.50 uM measured after 24 hrs by Annexin V-FITC/propidium iodide staining based flow cytometry (reference value: 99.71%); assay type: functional; conditions: read-out: Activity
HCT-116 [22] = test: Induction of apoptosis in human HCT-116 cells assessed as necrotic cells at 6.50 uM measured after 24 hrs by Annexin V-FITC/propidium iodide staining based flow cytometry (reference value: 0.00%); assay type: functional; conditions: dose 6.5 µM
HCT-116 [23] = test: Induction of morphological change in human HCT-116 cells assessed as cell rounding incubated for 24 hrs by phase contrast microscopic analysis; assay type: functional, cell-based; conditions: dose 1.62-6.5 µM; in short: as §2
HCT-116 [24] = test: Induction of apoptosis in human HCT-116 cells assessed as micronuclei formation at 3.25 to 6.50 uM measured for 24 hrs by AO/EB staining based microscopic analysis; assay type: functional, cell-based; conditions: dose 3.25-6.5 µM
In short: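 Media removed; acridine orange and ethidium bromide (10 µg/ml, equal volumes) added in 1 mL PBS. Imaged immediately by fluorescence microscopy (excitation 488 nm, emission 550 nm) at 20X.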

B16-F10 = test: Cytotoxicity against mouse B16-F10 cells assessed as inhibition of cell growth measured for 24 hrs by MTT assay; assay type: functional, cell-based; conditions: B16-F10, 24 h; in short: as §1
A549 = test: Cytotoxicity against human A549 cells assessed as inhibition of cell growth measured for 24 hrs by MTT assay; assay type: functional, cell-based; conditions: A549, 24 h; in short: as §1
[25] = Cytotoxicity against human HaCaT cells assessed as inhibition of cell growth measured for 24 hrs by MTT assay; assay type: toxicity, cell-based; in short: as §1
BT-474 = test: Cytotoxicity against human BT-474 cells assessed as inhibition of cell growth measured for 24 hrs by MTT assay; assay type: functional, cell-based; conditions: BT-474, 24 h; in short: as §1

COc1ccc(/C=C(/C(=O)OCc2cn(Cc3cc(F)ccc3F)nn2)c2ccc(OC)c(OC)c2)cc1OC
Activity (HCT-116 [1]): 0.16% | Activity (HCT-116 [2]): 22.06% | inhibition (Tubulin (Homo sapiens) [3]): 65.2% | viability at 3.25 µM (HCT-116 [4]): 44.6% | Activity (HCT-116 [5]): Active | Activity (HCT-116 [6]): 18.1% | Activity (HCT-116 [7]): 13.51% | Activity (HCT-116 [8]): 16.66% | Activity (HCT-116 [9]): 38.48% | viability at 1.62 µM (HCT-116 [10]): 81.7% | Activity (HCT-116 [11]): 12.73% | pIC50 (Tubulin): 5.35 | pIC50 (HCT-116 [12]): 5.49 | Activity (HCT-116 [13]): 10.71% | Activity (HCT-116 [14]): Dose-Dependent Effect | Activity (HCT-116 [15]): Active | Activity (HCT-116 [16]): Dose-Dependent Effect | Activity (HCT-116 [17]): 0.52% | inhibition (Tubulin (Homo sapiens) [18]): 36.5% | Activity (HCT-116 [19]): 38.72% | Activity (HCT-116 [20]): 49.32% | viability at 6.5 µM (HCT-116 [21]): 27.5% | Activity (HCT-116 [22]): 12.94% | Activity (HCT-116 [23]): Dose-Dependent Effect | Activity (HCT-116 [24]): Active | pIC50 (B16-F10): 4.82 | pIC50 (A549): 4.95 | IC50 at 24 h [25]: 72.2 µM | pIC50 (BT-474): 4.89
